Values after ≈ are worked out from the molar mass of the structure shown. Active and inactive are the calls of the source. The calls are words filed in the database; no cut-off is given here.
How the values were obtained:
[1] = tested on: Candida albicans; assay: Antifungal activity against Fluconazole resistant Candida albicans clinical isolate 17 after 48 hrs by CLSI method; assay type: functional, organism-based
Method in brief: (§1)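 CLSI broth microdilution. Colonies from 24–72 h SD agar suspended in saline and sized by OD630 standard curve. Inoculum 1.5 × 10³ CFU/ml (final) in RPMI 1640 (0.2% dextrose, 0.03% glutamine, 0.165 M MOPS, pH 7.0). Twofold dilutions (11 levels) from 20% DMSO-saline, in duplicate. 35°C for 48 h, OD530 read before and after. IC50 fitted from % growth. MIC: no detectable growth. MFC: subculture onto SD agar.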

[2] = tested on: Trichophyton mentagrophytes; assay: Antifungal activity against Trichophyton mentagrophytes ATCC 9533 by CLSI method; assay type: functional, organism-based
Method in brief: (§2)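 Growth scraped from 1- to 6-week-old potato dextrose slants and filtered through Miracloth. Diluted in 5% Alamar blue-RPMI 1640 (MOPS pH 7.0) to 2.7 × 10⁴ CFU/ml. Eleven twofold dilutions in duplicate. Fluorescence at 544 nm excitation/590 nm emission read before and after 35°C, 5 days. IC50 fitted from percent growth. MIC taken as no detectable growth; MFC from clear or blue wells plated on PD agar.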

[3] = tested on: Aspergillus fumigatus; assay: Antifungal activity against Aspergillus fumigatus ATCC 90906 after 48 h by CLSI method; conditions: ATCC 90906, 48 h
[4] = tested on: Candida albicans; assay: Antifungal activity against Candida albicans ATCC 90028 after 48 hrs by CLSI method; assay type: functional, organism-based; conditions: ATCC 90028, 48 h; method in brief: as §1
[5] = tested on: Candida albicans; assay: Antifungal activity against Candida albicans ATCC 14053 after 48 hrs by CLSI method; assay type: functional, organism-based; conditions: ATCC 14053, 48 h; method in brief: as §1
[6] = tested on: Aspergillus niger; assay: Antifungal activity against Aspergillus niger ATCC 16404 after 48 h by CLSI method; conditions: ATCC 16404, 48 h
[7] = tested on: Aspergillus flavus; assay: Antifungal activity against Aspergillus flavus ATCC 204304 at 10.8 uM after 48 hrs by CLSI method; assay type: functional, organism-based
[8] = tested on: Candida albicans; assay: Antifungal activity against Fluconazole resistant Candida albicans clinical isolate 1 after 48 hrs by CLSI method; assay type: functional, organism-based; method in brief: as §1
[9] = tested on: Pichia kudriavzevii; assay: Antifungal activity against Candida krusei ATCC 6258 after 48 hrs by CLSI method; assay type: functional, organism-based; conditions: ATCC 6258, 48 h
Method in brief: (§3)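 Candida inocula came from 24–72-h SD agar colonies suspended in saline. They were diluted by OD630 standard curve into RPMI 1640 (0.2% dextrose, 0.03% glutamine, 0.165 M MOPS, pH 7.0) to 1.5 × 10³ CFU/ml. Compounds were run as 11 twofold dilutions in 20% DMSO-saline, in duplicate, at 35°C for 48 h, with OD530 read before and after. Percent growth at the top concentration, IC50, MIC, and MFC (SD agar plating) were derived.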

[10] = tested on: Aspergillus niger; assay: Antifungal activity against Aspergillus niger ATCC 16404 at 10.8 uM after 48 hrs by CLSI method; assay type: functional, organism-based
[11] = tested on: Candida albicans; assay: Antifungal activity against Candida albicans ATCC 32354 after 48 hrs by CLSI method; assay type: functional, organism-based; conditions: ATCC 32354, 48 h; method in brief: as §1
[12] = tested on: Aspergillus flavus; assay: Antifungal activity against Aspergillus flavus ATCC 204304 after 48 h by CLSI method; conditions: ATCC 204304, 48 h
[13] = tested on: Aspergillus fumigatus; assay: Antifungal activity against Aspergillus fumigatus ATCC 204305 after 48 h by CLSI method; conditions: ATCC 204305, 48 h
[14] = tested on: Candida albicans; assay: Antifungal activity against Candida albicans ATCC 200955 after 48 hrs by CLSI method; assay type: functional, organism-based; conditions: ATCC 200955, 48 h; method in brief: as §1
[15] = tested on: Trichophyton rubrum; assay: Antifungal activity against Trichophyton rubrum ATCC 10218 by CLSI method; assay type: functional, organism-based; method in brief: as §2
[16] = tested on: Candida tropicalis; assay: Antifungal activity against Candida tropicalis ATCC 750 after 48 hrs by CLSI method; assay type: functional, organism-based; conditions: ATCC 750, 48 h
Method in brief: (§4)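 Yeast suspensions made from 3-5 colonies off 24-72 h SD agar plates in saline. They were diluted by OD630 standard curve in RPMI 1640 (0.2% dextrose, 0.03% glutamine, 0.165 M MOPS, pH 7.0) to 1.5 × 10³ CFU/ml. Twofold dilutions (11 concentrations, 20% DMSO-saline) run in duplicate. OD530 read before and after 35°C, 48 h. Line values are top test concentrations; no-growth endpoints give MIC/MFC.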

[17] = tested on: Candida parapsilosis; assay: Antifungal activity against Candida parapsilosis ATCC 22019 after 48 hrs by CLSI method; assay type: functional, organism-based; conditions: Lodderomyces parapsilosis, ATCC 22019, 48 h; method in brief: as §4
[18] = tested on: Cryptococcus neoformans; assay: Antifungal activity against Cryptococcus neoformans ATCC 90113 after 72 hrs by CLSI method; assay type: functional, organism-based; conditions: ATCC 90113, 72 h
Method in brief: (§5)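 SD broth replaced RPMI because growth in RPMI was poor; other CLSI conditions were kept. Inoculum was 1.5 × 10³ CFU/ml from colonies on SD agar, checked by plating. Twofold serial dilutions (11 concentrations) in 20% DMSO-saline were tested in duplicate. OD530 was read before and after incubation at 35°C for 72 h. Percent growth gave IC50; the MIC is the lowest concentration with no detectable growth.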

[19] = tested on: Trichophyton rubrum; assay: Antifungal activity against Trichophyton rubrum ATCC MYA-4438 by CLSI method; assay type: functional, organism-based; method in brief: as §2
[20] = tested on: Nakaseomyces glabratus; assay: Antifungal activity against Candida glabrata ATCC 90030 after 48 hrs by CLSI methodCandida glabrata; assay type: functional, organism-based; conditions: ATCC 90030, 48 h; method in brief: as §3
[21] = tested on: Trichophyton mentagrophytes; assay: Antifungal activity against Trichophyton mentagrophytes ATCC MYA-4439 by CLSI method; assay type: functional, organism-based; method in brief: as §2
[22] = tested on: Cryptococcus neoformans; assay: Antifungal activity against Cryptococcus neoformans ATCC 66031 after 72 hrs by CLSI method; assay type: functional, organism-based; conditions: ATCC 66031, 72 h; method in brief: as §5
[23] = tested on: Candida albicans; assay: Antifungal activity against Candida albicans ATCC 60193 after 48 hrs by CLSI method; assay type: functional, organism-based; conditions: ATCC 60193, 48 h; method in brief: as §1

## C[C@@H]1[C@H](O)[C@@H](C)/C=C/C=C/C=C/C=C/C=C/C=C/C=C/[C@H](O[C@@H]2O[C@H](C)[C@@H](O)[C@H](N)[C@@H]2O)C[C@@H]2O[C@](O)(C[C@@H](O)C[C@@H](O)[C@H](O)CC[C@@H](O)C[C@@H](O)CC(=O)O[C@H]1C)C[C@H](O)[C@H]2C(=O)O [AMPHOTERICIN B]
[1]
  IC50: 200 nM
  MFC: 1.4 µM (≈ 1.29 µg/mL)
  MIC: 1 µM (≈ 0.924 µg/mL)
[2]
  IC50: 600 nM
  MFC: 2.7 µM (≈ 2.5 µg/mL)
  MIC: 2 µM (≈ 1.85 µg/mL)
[3]
  IC50: 900 nM
  MFC: 2.7 µM (≈ 2.5 µg/mL)
  MIC: 1.4 µM (≈ 1.29 µg/mL)
[4]
  MFC: 1.4 µM (≈ 1.29 µg/mL)
  MIC: 1 µM (≈ 0.924 µg/mL)
[5]
  MFC: 1.4 µM (≈ 1.29 µg/mL)
  MIC: 1 µM (≈ 0.924 µg/mL)
[6]
  IC50: 900 nM
  MIC: 2 µM (≈ 1.85 µg/mL)
[7]
  Activity: inactive
[8]
  IC50: 200 nM
  MFC: 1.4 µM (≈ 1.29 µg/mL)
  MIC: 1 µM (≈ 0.924 µg/mL)
[9]
  MFC: 2.7 µM (≈ 2.5 µg/mL)
  MIC: 2 µM (≈ 1.85 µg/mL)
[10]
  Activity: inactive
[11]
  MFC: 1.4 µM (≈ 1.29 µg/mL)
  MIC: 1 µM (≈ 0.924 µg/mL)
[12]
  IC50: 1500 nM
  MIC: 2.7 µM (≈ 2.5 µg/mL)
[13]
  IC50: 1200 nM
  MFC: 10.8 µM (≈ 9.98 µg/mL)
  MIC: 2 µM (≈ 1.85 µg/mL)
[14]
  IC50: 600 nM
  MFC: 2.7 µM (≈ 2.5 µg/mL)
  MIC: 2.7 µM (≈ 2.5 µg/mL)
[15]
  IC50: 600 nM
  MFC: 1.4 µM (≈ 1.29 µg/mL)
  MIC: 1.4 µM (≈ 1.29 µg/mL)
[16]
  IC50: 300 nM
  MFC: 1.4 µM (≈ 1.29 µg/mL)
  MIC: 1 µM (≈ 0.924 µg/mL)
[17]
  IC50: 300 nM
  MFC: 5.4 µM (≈ 4.99 µg/mL)
  MIC: 2 µM (≈ 1.85 µg/mL)
[18]
  IC50: 300 nM
  MFC: 0.7 µM (≈ 0.647 µg/mL)
  MIC: 0.7 µM (≈ 0.647 µg/mL)
[19]
  IC50: 600 nM
  MFC: 5.4 µM (≈ 4.99 µg/mL)
  MIC: 1.4 µM (≈ 1.29 µg/mL)
[20]
  IC50: 400 nM
  MFC: 1.4 µM (≈ 1.29 µg/mL)
  MIC: 1.4 µM (≈ 1.29 µg/mL)
[21]
  IC50: 900 nM
  MFC: 1.4 µM (≈ 1.29 µg/mL)
  MIC: 1.4 µM (≈ 1.29 µg/mL)
[22]
  IC50: 80 nM
  MFC: 0.34 µM (≈ 0.314 µg/mL)
  MIC: 0.34 µM (≈ 0.314 µg/mL)
[23]
  IC50: 200 nM
  MFC: 1.4 µM (≈ 1.29 µg/mL)
  MIC: 1 µM (≈ 0.924 µg/mL)

From ChEMBL document CHEMBL1275449, “Potent in vitro antifungal activities of naturally occurring acetylenic acids” (Antimicrob Agents Chemother, 2008)
